PubChem BioAssay AID1800 (The Scripps Research Institute Molecular Screening Center, 2009)
About 1,600 (0.55%) of roughly 290,000 compounds were called active. The sample as a whole holds a higher share of actives than the screen did. A number with no mark means an inactive call.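 The calls were made as follows: active = inhibition above the mean of all tested compounds plus 3 SD, set per campaign (cut at about 35% in these data); inactive = the rest.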

What follows are molecules tested on Hepatitis C virus NS3 helicase (assay: HCV NS3 DNA unwinding blockers – biochemical, Cy5 molecular beacon fluorescence, primary screen (AID 1800)). Conditions: at 10.9 µM, stronger effect = higher value.
Method in brief: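 Material: hepatitis C virus NS3 helicase domain fragment enzyme; measured by: Cy5 fluorescence, 0 and 60 min reads; control set: DMSO and thioflavine S; incubation: 60 min unwinding reaction at 25 °C after ATP addition; read-out basis: % inhibition from 60/0 min fluorescence ratio, DMSO 0%, thioflavine S 100%; repeats: singlicate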
COc1ccccc1CCCNC(=O)C1CCC(=O)N(CCN2CCOCC2)C1 (centres undefined) was tested, and the inhibition was 7.14%.
For COc1ccc(Cn2c(-c3ccc(Cl)cc3)c[n+]3ccccc23)cc1, the inhibition was -35.9%.
Molecule COC(=O)C1=C(O)/C(=C/c2ccc(OCC(=O)Nc3ccccc3)cc2)N=C1C has an inhibition of -4.57%.
Work on C#CCOc1ccc(/C=C2/C(=O)NN(c3ccccc3)C2=O)cc1OC yielded an inhibition of 27.8%.
COc1cccc(CNC(=O)c2cccnc2Sc2ccc(Cl)cc2)c1 gave an inhibition of -6.66%.
With O=C(CCC(=O)n1ncc2ccccc21)NCc1ccccc1Cl the inhibition was 12.6%.
For Cc1ccc2nc3c(cc(C(=O)NCCc4ccccc4)c(=N)n3CC3CCCO3)c(=O)n2c1 (centres undefined), the inhibition was -6.17%.
CCOC(=O)c1c(-c2ccccc2)oc2ccc(OCC(N)=O)cc12 gave an inhibition of -0.28%.
For O=C(COc1ccc2c(c1)CCC2)N1CCN(c2ccc(F)cc2)CC1, the inhibition was -11.2%.
Molecule CC1CCCN(c2ccc(C(=O)NCCc3ccccc3)cn2)C1 (centres undefined) has an inhibition of -1.78%.
Molecule O=C(Oc1ccc(C(=S)N2CCOCC2)cc1)c1ccc(F)cc1 has an inhibition of -0.77%.
For CC1=NN(C(N)=S)C(=O)C1N=Nc1cc(Cl)ccc1Cl (centres undefined), the inhibition was 34.2%.
In the case of Cc1[nH]n(C(N)=S)c(=O)c1N=Nc1ccc(Cl)cc1Cl, the inhibition is reported as 44.7% (active).
Molecule Oc1oc(-c2ccccc2Br)nc1/C=N/c1ccccn1 has an inhibition of -6.78%.
Work on CCOc1ccc2sc(NS(=O)(=O)c3ccc(N)cc3)nc2c1 yielded an inhibition of -15.8%.
CN1C(=O)/C(=C\c2ccc(-c3ccccc3)o2)SC1=S gave an inhibition of 23.6%.
Cc1ccc(OCC(=O)Nc2nnc(-c3ccco3)s2)cc1 showed an inhibition of 13.6%.
In the case of CC1CCN(S(=O)(=O)c2ccc(NC(=O)C3CC(=O)N(c4ccccc4)C3)cc2)CC1 (centres undefined), the inhibition is reported as -43.1%.
Molecule CCCCn1c(O)c(N=NC(=O)Cn2c(C(F)(F)F)nc3ccccc32)c2ccccc21 has an inhibition of 0.68%.
For COC(=O)c1ccc(/C=C2/C(=O)Oc3ccccc32)cc1, the inhibition was 4.46%.
CCOC(=O)c1c(N)nn(C(=O)c2ccccc2)c1-c1ccccc1 was tested, and the inhibition was -7.63%.
Work on Fc1cccc(Cl)c1CSc1ccc(-c2ccco2)nn1 yielded an inhibition of 5.94%.
Work on O=C(NCCc1ccccn1)c1nc(Cn2cc([N+](=O)[O-])cn2)no1 yielded an inhibition of 2.16%.
With COc1ccc(NC(=S)N2CCC(NC(=O)c3cccc(F)c3)CC2)cc1 the inhibition was 5.28%.
CN(c1ccccc1)S(=O)(=O)c1ccc(C(=O)NCCc2ccccc2)cc1 was tested, and the inhibition was -7.81%.
COC(OC)c1ccnc(SCc2ccccc2Cl)n1 gave an inhibition of -11.3%.
CCn1cc(C(=O)OCC(=O)Nc2cccc(C)c2)c(=O)c2ccc(C)nc21 gave an inhibition of 4.57%.
With CCC(NC(=O)C1CCCC1)c1ccc(C)cc1 (centres undefined) the inhibition was 1.79%.
Molecule Cc1ccc(C(c2nnnn2CS(=O)(=O)c2ccc(C)cc2)N2CCC(C)CC2)cc1 (centres undefined) has an inhibition of -6.3%.
O=C(Nc1ccccc1)c1ccco1 gave an inhibition of 10.7%.
For O=C(Nc1ccc(N2CCOCC2)cc1)c1ccc(-c2ccccc2[N+](=O)[O-])o1, the inhibition was -10.2%.
Work on Cc1ccccc1CCNC(=O)C1CCC(=O)N(Cc2ccc(Cl)cc2)C1 (centres undefined) yielded an inhibition of -13.2%.
For Cc1ccc(C2=N/C(=C\c3ccc(OS(=O)(=O)c4ccc(C)cc4)cc3)C(=O)O2)cc1, the inhibition was 40.6% (active).
Work on O=C(CSc1nnc(Nc2ccccc2)s1)Nc1cccnc1Cl yielded an inhibition of 4.07%.
O=C(O)C(c1ccccc1)N1C(=O)/C(=C\c2ccc(-c3cccc(Cl)c3)o2)SC1=S (centres undefined) gave an inhibition of 8.54%.
With Cc1ccc(C(=O)O)cc1-c1ccc(/C=C2\SC(=O)N(CC(=O)Nc3ccc4c(c3)OCO4)C2=O)o1 the inhibition was 46.3% (active).
CC(=O)c1ccccc1OCc1ccc(C(=O)c2ccccc2)cc1 gave an inhibition of -8.3%.
c1ccc(CSc2nnc(-c3ccco3)c(-c3ccco3)n2)cc1 was tested, and the inhibition was 38.3% (active).
O=C(O)CCCC(=O)N1N=C(c2ccco2)CC1c1ccco1 (centres undefined) gave an inhibition of 1.26%.
In the case of Cc1ccc(Nc2nnc(SCC(=O)c3cc4ccccc4o3)s2)cc1C, the inhibition is reported as 13.9%.
Cc1ccc(-c2ccnc3[nH]n(-c4ccccc4)c(=O)c23)cc1 showed an inhibition of 15.7%.
In the case of CN(CC1CCCO1)S(=O)(=O)c1ccc(C(=O)Nc2ccc([N+](=O)[O-])cc2)cc1 (centres undefined), the inhibition is reported as -4.51%.
In the case of COc1ccc(C(=O)N(C)CC(O)c2ccccc2)cc1OC1CCN(C(C)=O)CC1 (centres undefined), the inhibition is reported as 32.3%.
For O=C(CSc1ccc(-c2ccco2)nn1)Nc1cccc(F)c1, the inhibition was 20.3%.
Work on Cc1cc(C)n(CCC(=O)N2CCN(S(=O)(=O)c3ccc(C)c(C)c3)CC2)n1 yielded an inhibition of -5.54%.
For O=C1/C(=C/c2cccs2)CCc2ccccc21, the inhibition was -2.06%.
CN1CCN(/N=C/c2ccc(-c3ccc([N+](=O)[O-])cc3)o2)CC1 gave an inhibition of -1.77%.
Work on Cc1ccc(CSCC(N)C(=O)O)cc1 (centres undefined) yielded an inhibition of 0.78%.
Molecule Cc1cc(C(=O)CSc2nc(N)cc(=O)[nH]2)c(C)n1Cc1ccco1 has an inhibition of 22.4%.
Molecule CC(=O)Nc1ccc(C(=O)N(C2=NC(C)CS2)c2ccc(Cl)cc2)cc1 (centres undefined) has an inhibition of -10.2%.
COc1cc(CNC2CCCC2)c(Br)cc1OCc1ccccc1 was tested, and the inhibition was -30.4%.
In the case of CCN(CCCNC(=O)c1ccc2c(c1)NC(=O)CN2C)c1cccc(C)c1, the inhibition is reported as 2.74%.
Cc1ccccc1Nc1nnc(SCC(=O)c2cc3ccccc3o2)s1 was tested, and the inhibition was 47.4% (active).
O=c1cc(O)c(-c2cccc(C(F)(F)F)c2)c(Cl)[nH]1 showed an inhibition of 13.8%.
With COc1cc2c(cc1OC)CN(CC(=O)Nc1ccc(F)cc1)CC2 the inhibition was -2.51%.
COc1ccccc1NC(=O)Nc1nnc(Cc2ccc(F)cc2)s1 was tested, and the inhibition was -6.22%.
CCOc1ccc(N(C)S(=O)(=O)c2cnc[nH]2)cc1 showed an inhibition of 4.43%.
O=c1[nH]c(SCc2ccccc2)nnc1-c1ccccc1 was tested, and the inhibition was 35.9%.
CCOC(=O)c1nnn(-c2nc(OC)nc(N(C)C)n2)c1-c1ccccc1 was tested, and the inhibition was 39.7% (active).
O=C(Nc1nnc(-c2ccc(F)cc2)s1)c1c(F)cccc1Cl gave an inhibition of -8.63%.
With COCCN(C(=O)CCC(=O)Nc1ccccn1)C(C(=O)NCCC(C)C)c1ccc(OC)cc1 (centres undefined) the inhibition was 0.66%.
O=C(NCc1ccccc1)C(=O)NCC1OCCN1S(=O)(=O)c1ccc(Br)cc1 (centres undefined) was tested, and the inhibition was -0.44%.
With CNS(=O)(=O)c1cccc(C(=O)NC2CCCc3ccccc32)c1 (centres undefined) the inhibition was 37% (active).
For O=c1[nH]c(/C=C\c2cccc(C(F)(F)F)c2)nc(O)c1[N+](=O)[O-], the inhibition was 47.4% (active).
In the case of COc1ccc(/C=C(/NC(=O)c2ccco2)C(=O)Nc2ccc(C(C)=O)cc2)cc1, the inhibition is reported as 2.61%.
COc1ccc(-c2nn(-c3ccccc3)cc2/C=C2/SC(=S)N(CCCC(=O)O)C2=O)c(C)c1 was tested, and the inhibition was -32.5%.
In the case of COC(=O)c1cc(S(=O)(=O)N2CCC(C(N)=O)CC2)oc1C, the inhibition is reported as 4.32%.
For CC(C)C(=O)Nc1oc(-c2ccccc2)cc1C#N, the inhibition was 2.07%.
For COCCNC(=O)C(c1ccc(C)cc1)N(C(=O)CCC(=O)Nc1ccccn1)c1cccc(C)c1 (centres undefined), the inhibition was -11.8%.
With O=c1nc2s/c(=C\c3ccco3)c(=O)n2nc1Cc1ccccc1 the inhibition was 45.8% (active).
With COc1ccc(NC(=O)CSc2ccc(-c3ccco3)nn2)c(OC)c1 the inhibition was 36.8% (active).
Molecule CCCOc1ccc(C2C(C(=O)c3ccc(C)o3)=C(O)C(=O)N2CCCn2ccnc2)cc1 (centres undefined) has an inhibition of -15.3%.
Cc1ccc(NC(=O)[C@H](Cc2ccccc2)NC(=O)C2CCNCC2)cc1 was tested, and the inhibition was -12.4%.
In the case of Cc1ccc(C(=O)CSc2ccccc2C(=O)O)cc1, the inhibition is reported as 2.55%.
Molecule COc1ccc2oc(C(=O)NCC(Cc3ccccc3)N(C)C)c(C)c2c1 (centres undefined) has an inhibition of -39.7%.
For Cc1cc(O)c(C(=O)/C=C/c2c(F)c(F)c(F)c(F)c2F)c(=O)o1, the inhibition was 53.7% (active).
Work on Cc1cccc(NC(=O)c2ccc3c(=O)n(CC4CCCO4)c(=S)[nH]c3c2)c1 (centres undefined) yielded an inhibition of -9.4%.
With C=CCSc1nsc(NC(=O)Nc2cccc(C(C)=O)c2)n1 the inhibition was -3.05%.
With Brc1ccccc1C1Nc2cccc3cccc(c23)N1 the inhibition was 53.8% (active).
For CS/C(=C\C(=O)c1ccco1)Nc1ccccc1Cl, the inhibition was 64.5% (active).
COc1cc(CN2CCC(C(N)=O)CC2)ccc1OCc1ccccc1 was tested, and the inhibition was -5.96%.
In the case of COc1cc(C2C(C(=O)c3ccco3)=C(O)C(=O)N2c2cc(C)on2)ccc1OCc1ccccc1 (centres undefined), the inhibition is reported as 43.6% (active).
In the case of CCOC(=O)/C=c1\s/c(=C\c2ccc(C#N)cc2)c(=O)n1CC(=O)Nc1cccc(C)c1C, the inhibition is reported as 12.5%.
For COc1cccc(C(=O)CC(=O)C(=O)Nc2ccc([N+](=O)[O-])cc2C)c1, the inhibition was 37.6% (active).
COc1ccc(/C=C2\SC(=S)N(CCCC(=O)NC3CCCC3)C2=O)cc1OC gave an inhibition of 19%.
Cc1nn2c(c1-c1ccccc1)N=C(c1ccco1)CC2c1ccccc1 (centres undefined) was tested, and the inhibition was 39.1% (active).
In the case of CCSc1nc2sc3c(c2c(=O)n1-c1ccc(C)cc1)CCN(C)C3, the inhibition is reported as -28.2%.
For CN1C/C(=C/c2cccs2)C(=O)/C(=C\c2cccs2)C1, the inhibition was 9.92%.
In the case of COc1ccc(CNC(=O)c2nnn(CC(=O)Nc3cc(C)cc(C)c3)c2N)cc1, the inhibition is reported as -13.3%.
Molecule O=C1CCN(C(=S)NCCc2ccccc2)CC1 has an inhibition of -6.74%.
In the case of Cc1cc(N2C(=O)C(O)=C(C(=O)c3ccc(C)o3)C2c2ccc(OCc3ccccc3)cc2)no1 (centres undefined), the inhibition is reported as 87.7% (active).
O=C(NCc1ccccn1)c1ccc2nc(-c3ccco3)c(-c3ccco3)nc2c1 was tested, and the inhibition was 31.3%.
In the case of Cc1ccc(C(CC(=O)O)Nc2nc(N3CCCCC3)nc(N3CCCCC3)n2)cc1 (centres undefined), the inhibition is reported as 46.7% (active).
For COc1ccc(C(=O)/C=C/c2ccc(OC3CSC3)cc2)cc1, the inhibition was -2.94%.
